From ChEMBL document CHEMBL1821687, “Discovery, synthesis, and biological evaluation of novel SMN protein modulators” (J Med Chem, 2011)
Calls of active or inactive are those of the source. The calls are words filed in the database; no cut-off is given here.

Columns and labels:
Caco-2 [1] = assay: Apparent permeability from basolateral side to apical side of human Caco2 cells at 10 uM; type: ADME, cell-based; conditions: caco-2, 10 µM
Caco-2 [2] = assay: Apparent permeability from apical side to basolateral side of human Caco2 cells at 10 uM; type: ADME, cell-based; conditions: caco-2, 10 µM
Liver = assay: Half-life in mouse liver microsome at 1 uM; type: ADME; conditions: microsomes
[3] = molecular target: T1, Luciferin 4-monooxygenase (Luciola lateralis, UniProt Q01158); assay: Inhibition of fire fly luciferase; design: species or system Aquatica lateralis; conditions: read-out: IC50
T1 sequence (Q01158 whole entry): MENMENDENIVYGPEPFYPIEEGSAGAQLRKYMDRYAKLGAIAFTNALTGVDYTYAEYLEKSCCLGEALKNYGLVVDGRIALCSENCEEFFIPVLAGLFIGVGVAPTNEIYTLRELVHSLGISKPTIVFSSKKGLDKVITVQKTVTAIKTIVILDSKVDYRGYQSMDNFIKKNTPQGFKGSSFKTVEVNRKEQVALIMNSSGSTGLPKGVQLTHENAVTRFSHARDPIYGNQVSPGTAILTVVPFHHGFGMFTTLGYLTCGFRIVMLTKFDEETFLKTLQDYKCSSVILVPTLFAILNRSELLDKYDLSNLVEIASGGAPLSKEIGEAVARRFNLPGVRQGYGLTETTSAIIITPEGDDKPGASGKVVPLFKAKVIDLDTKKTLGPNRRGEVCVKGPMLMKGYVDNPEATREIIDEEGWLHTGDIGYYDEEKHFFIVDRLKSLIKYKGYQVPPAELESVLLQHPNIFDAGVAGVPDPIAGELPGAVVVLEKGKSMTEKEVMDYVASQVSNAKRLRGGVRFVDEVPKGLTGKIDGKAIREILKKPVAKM

[4] = molecular target: Survival motor neuron protein (Homo sapiens) (UniProt Q16637); assay: Activation of SMN in human fibroblast cells obtained from type 1 SMA patients assessed as protein punctuate bodies per 100 nuclei at 37 to 3000 nM; type: cell-based
In short: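 Type I SMA patient fibroblasts (3813 line) were treated with 37–3000 nM compound for 3 days. Gems were then counted per 100 nuclei.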

[5] = molecular target: Survival motor neuron protein (Homo sapiens) (UniProt Q16637); assay: Activation of SMN expressed in HEK293 cells assessed as rate of induction by SMN2-promotor driven luciferase reporter gene assay relative to basal level; type: cell-based; design: concentration or dose not given beside the values
In short: (§1)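 HEK-293 cells stably carrying the SMN2 reporter construct, kept in DMEM with 10% FCS, glutamax, pyruvate, pen/strep and 200 µg/mL hygromycin, and assayed without hygromycin. 2,000 cells/well were plated and adhered overnight at 37 °C, 5% CO2. Compounds were added as a 7-point titration, 50 µM to 25 nM final, in 0.46% DMSO, for 30–36 h. OneGlo luminescence was normalized to 4.5 mM sodium butyrate (100%) and DMSO (0%).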

[6] = molecular target: Survival motor neuron protein (Homo sapiens) (UniProt Q16637); assay: Activation of SMN expressed in HEK293 cells assessed as concentration required to reach 50% of maximum luciferase signal by SMN2-promotor driven luciferase reporter gene assay; type: cell-based; in short: as §1

Chain of Survival motor neuron protein (Homo sapiens) (Q16637 whole entry): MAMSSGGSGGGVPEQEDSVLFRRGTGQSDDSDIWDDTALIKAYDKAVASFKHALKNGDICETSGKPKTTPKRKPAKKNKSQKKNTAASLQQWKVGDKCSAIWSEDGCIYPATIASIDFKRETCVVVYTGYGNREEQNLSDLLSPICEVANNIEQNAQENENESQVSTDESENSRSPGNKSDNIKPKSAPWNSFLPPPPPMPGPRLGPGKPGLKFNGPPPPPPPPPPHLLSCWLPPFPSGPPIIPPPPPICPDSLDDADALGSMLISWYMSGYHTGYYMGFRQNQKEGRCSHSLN

- Papp (Caco-2 [1]): 9.9 ×10⁻⁶ cm/s
- Papp (Caco-2 [2]): 13.1 ×10⁻⁶ cm/s
- t1/2 (Liver): 30 min
- IC50 [3]: 3.2 µM
Compound: NC(=O)C1CCN(c2ncc(-c3ccc4c(c3)OCCCO4)s2)CC1
- Activity [4]: inactive
- Activity [5]: 370%
- Activity [6]: 0.038 µM
